Source: ChEMBL document CHEMBL2150871, “Design, synthesis and biological evaluation of new peptide-based ureas and thioureas as potential antagonists of the thrombin receptor PAR1” (Eur J Med Chem, 2012)

Biological target: T1, Proteinase-activated receptor 1 (Homo sapiens) (UniProt P25116)
T1 sequence (whole entry): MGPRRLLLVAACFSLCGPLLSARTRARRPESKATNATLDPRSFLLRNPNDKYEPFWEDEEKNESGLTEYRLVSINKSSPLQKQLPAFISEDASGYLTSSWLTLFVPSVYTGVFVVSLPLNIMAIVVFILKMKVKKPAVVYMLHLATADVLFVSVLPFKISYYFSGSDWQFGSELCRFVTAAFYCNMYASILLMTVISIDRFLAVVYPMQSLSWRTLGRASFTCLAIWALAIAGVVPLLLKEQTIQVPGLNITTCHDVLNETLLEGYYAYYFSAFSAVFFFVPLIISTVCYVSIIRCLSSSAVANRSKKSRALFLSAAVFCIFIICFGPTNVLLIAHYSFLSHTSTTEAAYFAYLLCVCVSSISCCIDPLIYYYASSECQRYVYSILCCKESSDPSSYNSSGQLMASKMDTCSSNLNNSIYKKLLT
Assay: Antagonist activity at PAR1 in human platelets assessed as inhibition of SFLLRN-induced aggregation at 10 uM after 5 mins relative to vehicle-treated control
Format: functional
Summary of the method: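 Human donors who had taken no platelet-altering drugs for two weeks gave venous blood into 3.2% buffered citrate. Spun at 250×g for 7 min to give PRP, then 900×g for 10 min to give PPP, which served as optical reference and diluent. Diluted PRP was preincubated 5 min at 37 °C with compound or DMSO vehicle, then challenged with SFLLRN. Maximal optical aggregation at 5 min was compared with SFLLRN/vehicle to give % inhibition.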

`NCC[C@H](NC(=O)[C@H](Cc1ccc(F)c(F)c1)NC(=O)Nc1ccc2c(CN3CCCC3)nn(Cc3c(Cl)cccc3Cl)c2c1)C(=O)NCc1ccccc1` showed an inhibition of 98%.
